Sampled rows, rich in hits. Any-hit rate of the full collection: about 2%.
Xi reactivation – reactivates the inactive X chromosome in mouse fibroblasts. AID 743238. XiGFP mouse fibroblasts, % GFP-positive cells imaging, 3 d; cells co-treated with 5-aza-dC sensitizer; scaled so ellipticine positive control = 100%. activation, % at 7.58 µM. 360,000 compounds, 0.055% hits;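 active means mean normalized replicate activation at least 10% and every replicate at or above 10%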;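 further: 0% = median of on-plate neutral control wells and 100% = ellipticine 6 µM median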
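Material: XiGFP fibroblasts, SV40-immortalized; Buffer or medium: DMEM containing 5-aza-dC; Compound dosing: single point; Times: 3 days compound exposure.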
SR-BI uptake up – enhances SR-BI lipid uptake from DiI-HDL. CHO ldlA[mSR-BI] cells, DiI-HDL uptake fluorescence, 3 h; 100 = double the neutral-control signal. activation, % at 12.5 µM. 320,000 compounds, 0.096% hits;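 active means mean replicate activation of at least 60% and every replicate at or above 60%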;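 further: 0% = median plate neutral-control signal and 100% = twice that signal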
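Assay system: CHO ldlA[mSR-BI] cells, LDL receptor-null, SR-BI overexpressing; medium: Ham's F12 with 0.5% BSA, HEPES 25 mM, pH 7.4; also added: DiI-HDL 10 µg/mL; timing: 3 h uptake period with compound, 37 °C; signal: DiI fluorescence, bottom read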
SR-BI HDL uptake – blocks mouse SR-BI lipid uptake from DiI-HDL; Q61009; ldlA[mSR-BI] CHO cells, DiI-HDL uptake fluorescence, 3 h; inhibition, % at 12.5 µM; 320,000 compounds, 0.96% hits;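 active means mean replicate inhibition of at least 70% and a set share of replicates each scoring 70 or more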;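 further: 0% = median of neutral control wells and 100% = median of positive control wells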
sPLA2-III inh – Blocks human group III sPLA2 activity; Q9NZ20; QFRET BODIPY PC-A2 liposome hydrolysis, fluorescence; inhibition, % at 12.2 µM; 370,000 compounds, 0.56% hits; AID 743126;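 active means inhibition above mean plus 3 SD of compounds lying within the high and low control bounds, cut at about 19% in these data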;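 further: 0% = median of test compound wells and 100% = no enzyme DMSO wells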
NSD2 HMT inh – inhibitors of human histone methyltransferase NSD2. NSD2 peptide methylation, AlphaScreen, 120 min. inhibition, % at 12.5 µM. 310,000 compounds, 0.54% hits; in the data active means inhibition above about 50%
ARNT TACC3 PPI – disruptors of human ARNT/TACC3 interaction; Q9Y6A5; AlphaScreen His-ARNT PAS-B/GST-TACC3 binding, luminescence; TACC3 fragment carries E629A point mutation; inhibition, % at 9.99 µM; 390,000 compounds, 0.66% hits; AID 623870;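 active means mean inhibition of replicates at least 50% and at least half of replicates each reaching 50%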;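 further: 0% = complete ARNT plus TACC3 wells and 100% = ARNT alone without TACC3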
An asterisk follows results filed as active; ? = inconclusive; . = not tested or not shown.

SMILES	Xi reactivation	SR-BI uptake up	SR-BI HDL uptake	sPLA2-III inh	NSD2 HMT inh	ARNT TACC3 PPI
CCc1ccc(NC(=O)CSc2nc3n[nH]c(C)c3c(=N)n2-c2cccc(OC)c2)cc1	.	123*	-123	-25	-2	-1
O=C(NNC(=S)NC(=O)c1ccco1)c1ccc(F)cc1	0	.	.	7	0	6
CC(C)C(NC(=O)C12CC3CC(CC(C3)C1)C2)C(=O)N/N=C/C1=C(N2CCOCC2)C(=C\c2ccc([N+](=O)[O-])cc2)/CC1 (centres undefined)	0	-99	99*	2	0	.
CCOc1cccc(/C=N/NC(=O)c2ccc3c(c2)OCCO3)c1O	0	-87	87*	-11	11	41
COc1ccc(OC)c(NC(=O)c2cc(-c3cc(C)cc(C)c3O)n[nH]2)c1	0	-77	77*	8	19	-3
O=S(=O)(c1ccc(Cl)cc1)N1CCN(Cc2ccc(O)c3ncccc23)CC1	6	-33	33	8	2	41
Cn1nc(C(=O)Nc2cc(Cl)ccc2N2CCCC2)c2ccccc2c1=O	0	-93	93*	-4	-1	20
COc1ccc(-c2nc3ccc(Cl)cn3c2Cc2cccc(F)c2)cc1OC	0	.	.	-6	.	.
CCOC(=O)c1sc(=NC(=O)c2cc(OC)c(OC)c(OC)c2)n(C)c1C	.	-74	74*	6	-2	-5
Cc1noc(C)c1NC(=O)Nc1ccc2c(c1)CC(=O)N([C@H](C)CO)C[C@H](C)[C@@H](CN(C)Cc1ccc(C(=O)Nc3ccccc3N)cc1)O2	-1	.	.	.	.	9
CCCNC(=S)N(Cc1cc2cc(C)ccc2n2nnnc12)CC(C)(C)CN(C)C	0	8	-8	8	11	4
N#Cc1ccc(-c2ccc([C@@H]3[C@@H](CO)N4CCCCN(C(=O)Nc5ccc(F)cc5)C[C@H]34)cc2)cc1	0	.	.	.	.	0
Cc1ccc(NC2=C(Cl)C(=O)c3ccccc3C2=O)cc1	0	21	-21	11	1	-1
O=C(C[C@H]1CC[C@H](NS(=O)(=O)c2ccc(F)cc2)[C@@H](CO)O1)NC1CCC1	0	.	.	.	.	-3
Cc1ccc(-c2nnc(Oc3ccc(NC(=O)c4ccccc4)cc3)c3ccccc23)cc1	0	169*	-169	0	-2	3
Cc1cc([N+](=O)[O-])cc(/C=N/n2c(C)nc3ccccc3c2=O)c1O	0	.	.	1	15	36
CNC(=S)NNC(=O)c1cccc(C(F)(F)F)c1	.	14	-14	6	3	-5
COc1ccc(CC(=O)Nc2ccc(/C(C)=N/NC(=O)c3ccc(OC)cc3OC)cc2)cc1	0	-74	74*	-5	-3	-5
COc1cc([N+](=O)[O-])cc(/C=N/NC(=O)Cn2nc(C)cc2C)c1O	.	.	.	-2	-20	63*
OCCCNC(=S)Nc1ccc2nc(-c3ccccn3)c(-c3ccccn3)nc2c1	.	3	-3	-2	.	60*
COc1ccc(OC)c(Nc2nc(-c3cccs3)cs2)c1	.	-92	92*	4	.	9
O=C(CCCN1C(=O)/C(=C/c2cccs2)SC1=S)NNC(=O)c1ccccc1O	1	-104	104*	19	0	3
Cc1ccc(C(=O)Nc2nnc(NC(=S)Nc3ccccc3)s2)cc1	0	-70	?	5	-5	6
CN1C=CC(=O)[C@@H](OC(=O)Nc2ccc(Br)cc2)[C@H]1c1ccccc1Br	0	36	-36	-14	.	-5
C/C(=N\NC(=O)c1cc(C)nc2ccccc12)c1ccc([N+](=O)[O-])cc1	2	-28	28	10	-3	-4
SMILES	Xi reactivation	SR-BI uptake up	SR-BI HDL uptake	sPLA2-III inh	NSD2 HMT inh	ARNT TACC3 PPI
S=c1[nH]cnc2sc(-c3ccccc3)cc12	0	13	-13	6	-4	0
CSc1cccc(NC(=S)NCCCN2CCN(c3ccc(F)cc3)CC2)c1	.	201*	-201	1	1	-6
Cc1ccc(/C=N/Nc2ccc3ccccc3n2)o1	0	2	-2	-14	.	29
CCC(CC)NC(=O)CON=C1c2ccccc2-c2ccccc21	0	-72	72*	8	-2	2
O=C(c1ccccn1)N1C[C@@H]2[C@H](c3ccccc31)[C@H](CO)N2C(=O)C1CC1	0	.	.	.	.	49*
CCOc1ccc(/C=C/C(=O)N(CC)CC(=O)Nc2ccc3c(c2)OCCO3)cc1OCC	0	-74	74*	-2	3	9
CSc1cccc(NC(=O)/C=C/c2cccc(Cl)c2)c1	0	-75	75*	-14	-5	-1
O=C(N/N=C/c1cc([N+](=O)[O-])ccc1O)c1ccc2c(c1)OCCO2	0	-131	131*	12	0	7
CCc1c(C(=O)Nc2cc(C)cc(C)c2)[nH]c(C)c1C(C)=O	.	-77	77*	-19	-9	-4
Cc1ccc(S(=O)(=O)NC(C)C(c2cccs2)N2CCOCC2)cc1 (centres undefined)	0	5	-5	2	.	-2
Cc1c(C(=O)Nc2ccc3c4c(cccc24)CC3)cccc1[N+](=O)[O-]	0	-44	44	-1	-1	5
COc1cccc(C(=O)NCCC2=CCCCC2)c1	.	2	-2	-1	0	-3
COc1ccc([N+](=O)[O-])cc1NC(=O)c1ccccc1SC	0	-77	77*	0	.	-3
CCCOc1ccc(/C=N/Nc2ccccc2[N+](=O)[O-])c(OCCC)c1	0	-104	104*	0	4	-1
COCCNC(=S)N/N=C/c1ccc2c(c1)OCCO2	0	.	.	1	-2	3
COc1ccc(NC(=S)NCCN2CCOCC2)cc1	0	-1	1	8	31	8
O=C(O)C1CCC(=O)N(C2CCCCC2)C1c1ccccc1Cl (centres undefined)	2	-1	1	0	-6	-8
C[C@@H]1CN([C@H](C)CO)C(=O)Cc2cc(NC(=O)CCCN(C)C)ccc2O[C@H]1CN(C)S(=O)(=O)c1ccccc1	-1	.	.	.	.	0
C[C@H](CO)N1C[C@H](C)[C@H](CN(C)C(=O)Nc2ccnc(N3CCOCC3)c2)OCc2ccccc2-c2ccccc2C1=O	0	.	.	.	.	12*
COc1ccccc1-c1ccc([C@@H]2[C@H](CO)N3CCCCN(C(=O)c4cccnc4)C[C@@H]23)cc1	0	.	.	.	.	5
CCC(C)(C)C1CCC(NC(=O)c2ccc(S(=O)(=O)N3CCOCC3)cc2)CC1 (centres undefined)	0	67*	-67	3	-4	.
Cc1ccc(NC(=O)c2cc(NC(=O)c3ccco3)ccc2N2CCCCC2)cc1	.	-73	73*	2	.	-51
CCOc1ccccc1NC(=O)Cn1nnc(C(=O)Nc2ccccc2Cl)c1N	.	-19	19	-23	1	0
CC(=O)N1CCc2c1cccc2S(=O)(=O)NC(CC(C)C)C(=O)Nc1ccc(F)cc1Cl (centres undefined)	.	.	.	-2	-2	.

Screens from PubChem BioAssay.
